ANO1 activ: activates or potentiates the mouse TMEM16A chloride channel. Q8BHY3. HEK293 TMEM16A/YFP-H148Q/I152L, iodide quench fluorescence; active compounds read low. B-score at 10 µM. 340,000 compounds, 0.3% hits. AID 623877;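 active = fluorescence-ratio B-score plate-corrected deviation score at least 3 library SD below zero, with starting fluorescence score within 5 deviations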;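 note: channel opened by trigger with iodide after compound preincubation; score built on the fluorescence ratio of max minus min over baseline; more negative score means more quench and so TMEM16A activation or potentiation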
Target sequence (Q8BHY3 whole entry, looked up): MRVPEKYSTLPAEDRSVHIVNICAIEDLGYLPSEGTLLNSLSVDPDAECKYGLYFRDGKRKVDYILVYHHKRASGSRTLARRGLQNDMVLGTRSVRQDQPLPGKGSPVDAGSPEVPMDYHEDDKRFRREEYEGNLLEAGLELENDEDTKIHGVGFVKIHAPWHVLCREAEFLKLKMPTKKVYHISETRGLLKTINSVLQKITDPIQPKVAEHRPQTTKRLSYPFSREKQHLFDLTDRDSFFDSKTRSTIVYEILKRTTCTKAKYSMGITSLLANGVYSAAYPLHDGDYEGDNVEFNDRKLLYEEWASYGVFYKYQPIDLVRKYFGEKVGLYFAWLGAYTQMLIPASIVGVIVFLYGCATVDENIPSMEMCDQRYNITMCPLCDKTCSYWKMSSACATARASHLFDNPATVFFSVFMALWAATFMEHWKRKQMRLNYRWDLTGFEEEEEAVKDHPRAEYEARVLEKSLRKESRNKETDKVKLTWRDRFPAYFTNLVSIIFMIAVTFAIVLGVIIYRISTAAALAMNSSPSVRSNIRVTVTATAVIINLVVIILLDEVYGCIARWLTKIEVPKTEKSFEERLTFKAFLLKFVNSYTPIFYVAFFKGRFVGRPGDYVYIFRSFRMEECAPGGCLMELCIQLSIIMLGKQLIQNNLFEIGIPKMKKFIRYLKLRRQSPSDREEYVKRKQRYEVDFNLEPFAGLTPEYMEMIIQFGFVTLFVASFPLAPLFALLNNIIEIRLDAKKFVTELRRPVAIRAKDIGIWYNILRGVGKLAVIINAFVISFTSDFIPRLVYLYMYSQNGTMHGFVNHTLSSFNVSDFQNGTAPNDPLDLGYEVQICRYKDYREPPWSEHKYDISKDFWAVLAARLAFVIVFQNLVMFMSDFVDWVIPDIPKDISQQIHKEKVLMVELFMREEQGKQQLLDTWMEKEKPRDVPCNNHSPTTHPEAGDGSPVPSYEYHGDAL
MIN6 prolif: induces beta-cell replication in MIN6 cells; MIN6 cells proliferation, ATPlite luminescence, 48 h; cells starved in 0.2% serum; 100% = growth in 10% serum; proliferation, % at 10 µM; 330,000 compounds, 0.29% hits; AID 2380;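 active = compounds whose signal lies at least 3.5 SD above the mean of all wells on their plate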;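 note: 0% = DMSO-treated cells in low-serum medium and 100% = 10% serum control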
MC4R antag cAMP: human MC4R antagonism in cAMP assay; 360,000 compounds, 0.48% hits; MC4R-expressing cells, MTII-stimulated cAMP, LANCE TR-FRET; inhibition, % at 6.5 µM; AID 540295; P32245;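 active = inhibition above its plate's cutoff, the mean of tested wells on that plate plus 3 SD, cut at about 29% in these data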;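 note: 0% = Melanotan II alone and 100% = Melanotan II plus saturating MCL0020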
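Test system: U2OS cells stably expressing human melanocortin 4 receptor (MC4R); also added: Melanotan II challenge; compound: 6.5 µM single dose; timing: 30-min compound preincubation, 1-h Melanotan II challenge, 1-h detection, room temperature; signal: Eu-cAMP/anti-cAMP TR-FRET, emission 671 nm; repeats: one well per compound, no replicates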
TMEM16A inh: inhibitors of mouse TMEM16A calcium-activated chloride channel; AID 588511; 310,000 compounds, 1.2% hits; HEK293 TMEM16A/YFP iodide influx fluorescence, ionomycin; Q8BHY3; normalized B-score (activity score, 25-100; higher = stronger inhibition) at 10 µM;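 active = ratio plate-corrected score three or more library SD toward inhibition, starting fluorescence score within five deviations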;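 note: score derived from kinetic fluorescence span divided by baseline fluorescence per well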
MC4R barr agon: agonists of human melanocortin 4 receptor (MC4R) beta-arrestin. 360,000 compounds, 0.98% hits. AID 540308. activation, % at 8.9 µM. P32245. U2OS MC4R beta-arrestin complementation, luminescence; percent of melanotan II response, DMSO zero;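 active = activation above a per-plate cutoff, the mean activation of sample wells on that plate plus 3 SD, cut at about 8% in these data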
HTR2A ag: agonists of mouse serotonin 5-HT2A receptor (HTR2A); 360,000 compounds, 0.66% hits; CHO-K1 mHTR2A beta-arrestin complementation, luminescence; percent of 30 µM serotonin response; P35363; activation, % at 7.6 µM;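 active = activation above a run cutoff, the mean activation of all tested compounds plus 3 SD, cut at about 14% in these data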;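 note: 0% = plate median of compound wells and 100% = 30 µM serotonin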
U2OS cAMP counter: nonselective cAMP signaling inhibitor, MC4R antagonist counter-screen | AID 602193 | 1,600 compounds, 26% hits | inhibition, % at 6.5 µM | parental U2OS, forskolin cAMP, LANCE TR-FRET | shares compounds with MC4R antag cAMP;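 active = mean inhibition over triplicates above the low-control well mean plus 3 SD, set per campaign, cut at about 13% in these data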;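 note: signal is single emission at 671 nm which falls as cellular cAMP rises; 0% = forskolin-stimulated wells and 100% = buffer without forskolin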
MC4R cAMP antag: human MC4R cAMP antagonism confirmation; shares compounds with MC4R antag cAMP; MC4R-expressing cells, MTII-stimulated cAMP, TR-FRET; inhibition, % at 6.5 µM; 1,600 compounds, 27% hits; AID 602195; in the data active = inhibition above about 29%;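 note: 0% = agonist stimulated wells alone and 100% = agonist stimulated wells plus saturating reference antagonist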
Active calls of the source: *; i = inactive; / = no result given. Shown are actives, neighbours in structure and some others; about 3.4% of the full set was active somewhere.

SMILES | ANO1 activ | MIN6 prolif | MC4R antag cAMP | TMEM16A inh | MC4R barr agon | HTR2A ag | U2OS cAMP counter | MC4R cAMP antag
CCC(=O)N(C)C[C@@H]1Oc2ncc(Br)cc2C(=O)N([C@H](C)CO)C[C@H]1C | / | / | 16.0 | / | 0.7 | -4.1 | / | /
COc1ccc(C(C(=O)NC(C)(C)C)N(C(=O)CCC(=O)Nc2cc(C)on2)c2ccccc2F)cc1 (centres undefined) | i | 0.0 | 30.1* | i | 1.6 | -0.1 | -1.0 | -8.2
CCOC(=O)N1CCN(C(=O)c2cc3c(-c4cccc(OC)c4)nn(C)c3s2)CC1 | i | 3.7 | 29.9* | i | -0.1 | 5.6 | 4.8 | 14.7
CCOc1ccc(NC(=O)CNC(=O)c2nn(-c3ccc(OC)c(OC)c3)c(=O)c3ccccc23)cc1 | i | 0.0 | 37.7* | i | 1.0 | 6.9 | 12.6 | 18.6
CNC[C@H](Cc1ccccc1)NC[C@@H](Cc1cccc2ccccc12)NCCc1ccc(C)cc1 | i | -8.1 | 31.5* | 100* | 5.0 | 6.0 | -4.5 | -28.4
CC(=O)c1c(O)c(C)c(O)c2c1OC1=CC(=O)/C(=C(/C)N)C(=O)C12C (centres undefined) | / | / | 35.8* | / | 0.7 | 0.6 | 4.7 | 26.4
O=C(CS(=O)c1ccc(C(F)(F)F)cc1[N+](=O)[O-])Oc1ccccc1 (centres undefined) | i | 0.0 | 49.2* | i | 3.3 | 1.9 | 13.0 | 33.9*
CSc1ccc(Cl)c(C(=O)N(C)CC(=O)Nc2ccc(N3CCOCC3)cc2)c1 | i | -0.8 | 2.2 | i | -0.5 | -0.4 | / | /
CCCOc1ccc(/C(O)=C2\C(=O)C(=O)N(c3ccccn3)C2c2ccccc2F)cc1C (centres undefined) | i | -3.8 | 42.4* | i | 2.6 | -10.8 | 33.5* | 20.5
O=C(Cn1cnc2ccccc21)Nc1ccc2c(c1)OCCCO2 | i | -3.9 | 11.7 | / | -0.1 | 6.5 | / | /
Cc1c(C(=O)N2CCOCC2)c(S(=O)(=O)N2CCN(c3ccc(Cl)cc3)CC2)c(C)n1C | i | 5.8 | -2.6 | i | -2.5 | 6.0 | / | /
COc1cccc(OCC(O)CNC(=O)c2oc3ccc(C)cc3c2C)c1 (centres undefined) | i | 0.7 | 8.0 | i | 2.3 | -2.1 | / | /
COc1cc(/C=N/N=C(/N)c2nonc2N)cc(Br)c1OCc1cccc(C)c1 | i | -5.0 | 9.0 | i | 5.1 | -4.3 | / | /
COc1ccc(NC(=O)CCNS(=O)(=O)c2cccc3nonc23)c(OC)c1 | i | 0.7 | -1.4 | i | 0.3 | -5.1 | / | /
CN1CCC(N2CCN(C3CN(Cc4cn(Cc5cccc(C(F)(F)F)c5)nn4)S(=O)(=O)C3)CC2)CC1 (centres undefined) | / | / | / | / | / | 7.2 | / | /
O=C(C1=C(O)C(=O)N(c2nccs2)C1c1ccccc1)c1cc2ccccc2o1 (centres undefined) | i | 4.5 | 49.4* | i | 0.5 | 1.7 | 18.7* | 30.5*
O=C(Nc1ccc(C(=O)O)cc1)Nc1cccc([N+](=O)[O-])c1 | i | 4.0 | 2.9 | i | -3.2 | -3.2 | / | /
Cc1ccccc1OCC(=O)Nc1ccc(N2CCN(C)CC2)c(Cl)c1 | i | 0.0 | -1.4 | i | -0.3 | -5.2 | / | /
COc1ccc(C(=O)NC(=S)Nc2ccc(Cl)c(C(=O)O)c2)cc1 | i | -3.4 | 30.1* | i | -0.3 | 4.0 | -5.3 | -17.8
O=C1/C(=C\c2ccc(Cl)c(Cl)c2)CN(C(=O)CCN2CCOCC2)C/C1=C/c1ccc(Cl)c(Cl)c1 | i | / | 36.8* | / | -4.5 | -7.4 | 25.8* | 30.6*
O=C(COC(=O)c1ccc(F)cc1F)Nc1cccc(S(=O)(=O)N2CCOCC2)c1 | i | -1.5 | 3.8 | / | -2.5 | 9.5 | / | /
CN(c1ccc(OCC(=O)OCC(=O)Nc2ccc(Br)cc2)cc1)S(=O)(=O)c1cccs1 | i | -0.6 | 29.4* | i | -0.8 | 1.4 | 9.8 | 30.6*
CC(=O)NC(c1cccc(F)c1)c1nc(-c2cccs2)cs1 (centres undefined) | / | / | 1.5 | / | -0.6 | 6.8 | / | /
Cc1cc(C)nc(NS(=O)(=O)c2ccc(NC(=O)C3COc4ccccc4O3)cc2)n1 (centres undefined) | i | 0.3 | 29.2* | i | -1.0 | -1.4 | 2.0 | 2.9
CC(=O)c1cccc(CN2CCN(C3CCCC3)C(CCO)C2)c1 (centres undefined) | i | -3.0 | 28.7* | i | -0.3 | -7.3 | 0.2 | 4.0
SMILES | ANO1 activ | MIN6 prolif | MC4R antag cAMP | TMEM16A inh | MC4R barr agon | HTR2A ag | U2OS cAMP counter | MC4R cAMP antag
CCN(CC)c1ccc(C(=C2C=CC(=[N+](CC)CC)C=C2)c2ccccc2)cc1 | -12.5* | / | 64.4* | / | -3.4 | -4.4 | 34.1* | 67.2*
OCCC1CN(Cc2cccn2-c2ccccn2)CCN1C1CCCC1 (centres undefined) | i | 2.0 | 0.9 | i | -1.8 | -5.0 | / | /
O=C(NC(c1ccc(-c2ccccc2)cc1)c1cnccn1)C1CCN(CCCOc2ccccc2)CC1 (centres undefined) | / | / | -2.4 | / | -1.2 | -10.7 | / | /
Cc1cc2nc(CSc3ccc(Cl)cc3)cc(=O)n2[nH]1 | i | -2.9 | 29.3* | i | 0.7 | -2.5 | -2.8 | -6.6
Cc1ccc(S(=O)(=O)N[C@H](CNCc2ccccc2)C(C)C)cc1 | / | / | / | / | / | -3.2 | / | /
Cc1nc(Cl)nc(N(C)c2ccccc2)c1[N+](=O)[O-] | i | -6.1 | 35.6* | i | -3.6 | -1.1 | 21.6* | 6.2
Clc1ccc(-c2nnc3n2CCCCS3)cc1 | i | 0.0 | 35.0* | i | 0.8 | 2.3 | -1.6 | -6.7
CC(=O)CSc1nc(-c2cccs2)c(C#N)c(=O)[nH]1 | i | 0.1 | 46.1* | / | 0.9 | 3.2 | 35.8* | 59.7*
O=C(Nn1c(O)c(C=C2N=c3ccccc3=N2)sc1=S)c1ccc(Cl)cc1 | i | -3.0 | 3.8 | i | -0.3 | -14.2 | / | /
COc1cccc(CNC(=O)COC(=O)CCS(=O)(=O)c2ccc(C)cc2)c1 | i | -1.1 | 30.1* | / | -1.9 | 4.4 | 0.1 | 10.1
CCOC(=O)C1=C(C)C/C(=N\NC(=O)c2ccccc2O)CC1 | i | -3.1 | 5.3 | i | -1.6 | -0.6 | / | /
O=C(Nc1ccc(Cl)cn1)C1CCCN(c2ncnc3c2nc2n3CCCCC2)C1 (centres undefined) | i | -2.0 | 30.4* | i | -0.6 | 2.0 | -1.9 | 7.3
COc1cccc(NC(=O)Nc2ccc3c(c2)CCC3)c1 | i | 0.0 | -4.9 | i | 2.5 | -4.2 | / | /
N#CCC(=O)Nc1ccc(C(=O)OCC(=O)Nc2ccccc2Sc2ccccc2)cc1 | i | -5.4 | 30.8* | i | 1.4 | -1.3 | -3.5 | 9.4
COC(=O)CSc1ccc(C#N)c(SCC(=O)OC)c1 | i | -4.2 | 35.2* | i | -1.4 | -0.2 | 16.9* | 21.2
COc1ccc(-n2nnnc2SCC(=O)c2cccc(OC)c2)cc1 | i | -4.1 | 19.6 | i | 1.3 | -0.1 | / | /

Bioassay records as filed in PubChem.
